# Key:
# [1] = target: Serine/threonine-protein kinase B-raf (Homo sapiens, UniProt P15056); experiment: Inhibition of human wild type BRAF using myelin basic protein as substrate in presence of [gamma-33P]ATP incubated for 40 mins by scintillation counting method
# Procedure, shortened: (§1)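 Radiometric kinase assay run at Reaction Biology. Kinase (5−10 mU) in 25 mM Tris pH 7.5, 0.02 mM EGTA, 10 mM magnesium acetate with 0.66 mg/mL myelin basic protein and [γ-33P]ATP at 1 μM ATP. Reaction started with Mg-ATP and run 40 min at room temperature, then stopped with 3% phosphoric acid. Spotted on P30 filtermat, washed, scintillation counted.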
# [2] = system: Panel melanoma (Carcinoma cell lines); experiment: cells; conditions: Homo sapiens, 48 h, read-out: INH
# [3] = target: Serine/threonine-protein kinase B-raf (Homo sapiens, UniProt P15056, V600E); experiment: Inhibition of human BRAF V600E mutant using myelin basic protein as substrate in presence of [gamma-33P]ATP incubated for 40 mins by scintillation counting method; procedure, shortened: as §1
# Sequence of Serine/threonine-protein kinase B-raf (Homo sapiens, UniProt P15056, V600E) (P15056 2-766 V600E limits assumed): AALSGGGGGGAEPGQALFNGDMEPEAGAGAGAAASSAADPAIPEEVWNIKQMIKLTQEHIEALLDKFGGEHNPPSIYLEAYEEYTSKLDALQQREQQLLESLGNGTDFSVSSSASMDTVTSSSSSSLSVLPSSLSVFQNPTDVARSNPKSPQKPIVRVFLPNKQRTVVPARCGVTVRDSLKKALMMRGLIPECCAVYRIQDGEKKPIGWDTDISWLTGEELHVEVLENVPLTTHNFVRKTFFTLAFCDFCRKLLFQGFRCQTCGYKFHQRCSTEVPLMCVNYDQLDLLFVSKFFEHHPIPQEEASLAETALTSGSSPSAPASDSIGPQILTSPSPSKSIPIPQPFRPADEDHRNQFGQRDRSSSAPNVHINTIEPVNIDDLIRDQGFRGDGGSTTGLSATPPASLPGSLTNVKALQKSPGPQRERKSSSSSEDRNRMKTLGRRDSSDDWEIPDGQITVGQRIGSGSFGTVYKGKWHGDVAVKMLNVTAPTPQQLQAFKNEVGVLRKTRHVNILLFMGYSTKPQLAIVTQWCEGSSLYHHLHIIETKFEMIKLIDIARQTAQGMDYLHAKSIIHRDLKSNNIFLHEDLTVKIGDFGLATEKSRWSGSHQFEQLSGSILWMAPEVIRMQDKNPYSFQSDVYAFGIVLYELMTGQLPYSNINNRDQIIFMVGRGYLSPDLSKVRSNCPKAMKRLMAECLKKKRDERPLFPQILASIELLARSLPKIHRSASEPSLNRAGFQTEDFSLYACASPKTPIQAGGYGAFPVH
# [4] = target: RAF proto-oncogene serine/threonine-protein kinase (Homo sapiens, UniProt P04049); experiment: Inhibition of human wild type CRAF using myelin basic protein as substrate in presence of [gamma-33P]ATP incubated for 40 mins by scintillation counting method
# Sequence of RAF proto-oncogene serine/threonine-protein kinase (P04049 whole entry): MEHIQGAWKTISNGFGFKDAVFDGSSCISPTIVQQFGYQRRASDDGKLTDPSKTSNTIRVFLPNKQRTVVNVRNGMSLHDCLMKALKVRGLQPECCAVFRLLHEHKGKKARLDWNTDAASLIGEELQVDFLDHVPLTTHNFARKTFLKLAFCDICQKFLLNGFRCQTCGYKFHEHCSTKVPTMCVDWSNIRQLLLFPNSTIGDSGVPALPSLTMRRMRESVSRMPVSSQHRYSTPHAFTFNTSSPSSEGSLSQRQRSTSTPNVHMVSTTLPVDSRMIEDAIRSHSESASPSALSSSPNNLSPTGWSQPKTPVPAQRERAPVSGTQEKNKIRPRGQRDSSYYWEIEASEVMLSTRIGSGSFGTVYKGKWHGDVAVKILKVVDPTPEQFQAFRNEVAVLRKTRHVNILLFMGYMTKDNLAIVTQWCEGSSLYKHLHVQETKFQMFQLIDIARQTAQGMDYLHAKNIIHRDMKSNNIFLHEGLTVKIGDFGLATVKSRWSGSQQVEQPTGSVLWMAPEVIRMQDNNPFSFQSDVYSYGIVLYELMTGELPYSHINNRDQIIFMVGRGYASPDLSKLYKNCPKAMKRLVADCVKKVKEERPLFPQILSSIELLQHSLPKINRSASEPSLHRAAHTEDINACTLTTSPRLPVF
# [5] = target: Mitogen-activated protein kinase 8 (Homo sapiens, UniProt P45983); experiment: Inhibition of MAPK8 (unknown origin) incubated for 1 hr by qPCR analysis
# Sequence of Mitogen-activated protein kinase 8 (P45983 whole entry): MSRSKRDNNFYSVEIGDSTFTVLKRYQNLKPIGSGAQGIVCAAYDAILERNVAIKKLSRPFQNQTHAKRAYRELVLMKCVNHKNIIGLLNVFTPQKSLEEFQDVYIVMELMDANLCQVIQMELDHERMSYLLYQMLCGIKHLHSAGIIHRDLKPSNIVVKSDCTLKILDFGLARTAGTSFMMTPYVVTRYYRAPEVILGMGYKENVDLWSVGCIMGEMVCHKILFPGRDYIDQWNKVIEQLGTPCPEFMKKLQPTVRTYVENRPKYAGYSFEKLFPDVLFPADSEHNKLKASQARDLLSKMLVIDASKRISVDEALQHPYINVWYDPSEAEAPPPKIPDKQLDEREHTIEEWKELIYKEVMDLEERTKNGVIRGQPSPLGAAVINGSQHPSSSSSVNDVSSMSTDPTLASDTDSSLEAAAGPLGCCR
# Procedure, shortened: (§2)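 Competition binding assay. Kinases were either T7-phage-tagged (grown in an E. coli BL21-derived host) or expressed in HEK-293 cells and DNA-tagged. […] Bound kinase was eluted with non-biotinylated ligand and quantified by qPCR.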
# [6] = target: T1, Receptor-type tyrosine-protein kinase FLT3 (Homo sapiens, UniProt P36888); experiment: Inhibition of FLT3 (unknown origin) incubated for 1 hr by qPCR analysis; procedure, shortened: as §2
# T1 sequence (P36888 whole entry): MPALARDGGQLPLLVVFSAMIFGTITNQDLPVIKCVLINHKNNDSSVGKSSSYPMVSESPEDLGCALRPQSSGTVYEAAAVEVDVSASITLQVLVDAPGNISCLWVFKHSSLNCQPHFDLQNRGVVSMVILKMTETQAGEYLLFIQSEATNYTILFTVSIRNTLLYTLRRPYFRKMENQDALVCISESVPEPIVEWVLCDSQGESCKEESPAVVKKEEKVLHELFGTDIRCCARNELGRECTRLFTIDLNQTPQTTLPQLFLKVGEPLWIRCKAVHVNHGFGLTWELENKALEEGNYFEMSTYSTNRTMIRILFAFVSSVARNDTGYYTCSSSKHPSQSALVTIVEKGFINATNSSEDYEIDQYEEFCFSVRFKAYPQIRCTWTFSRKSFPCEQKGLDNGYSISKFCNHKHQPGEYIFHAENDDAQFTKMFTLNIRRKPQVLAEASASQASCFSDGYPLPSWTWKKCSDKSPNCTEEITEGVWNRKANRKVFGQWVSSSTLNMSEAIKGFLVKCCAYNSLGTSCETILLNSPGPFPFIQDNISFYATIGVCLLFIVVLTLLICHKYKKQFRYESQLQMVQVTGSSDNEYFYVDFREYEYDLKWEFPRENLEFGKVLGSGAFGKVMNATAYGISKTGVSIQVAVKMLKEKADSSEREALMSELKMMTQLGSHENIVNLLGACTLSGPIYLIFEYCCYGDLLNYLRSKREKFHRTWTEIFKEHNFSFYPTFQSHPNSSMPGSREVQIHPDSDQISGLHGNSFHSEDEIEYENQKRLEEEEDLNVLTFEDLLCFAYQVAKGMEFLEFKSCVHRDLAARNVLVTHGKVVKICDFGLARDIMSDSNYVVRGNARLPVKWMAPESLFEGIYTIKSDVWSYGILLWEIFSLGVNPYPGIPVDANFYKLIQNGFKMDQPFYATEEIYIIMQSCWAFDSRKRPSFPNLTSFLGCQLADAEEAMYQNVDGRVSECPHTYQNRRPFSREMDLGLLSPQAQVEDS
# [7] = target: Mitogen-activated protein kinase kinase kinase 20 (Homo sapiens, UniProt Q9NYL2); experiment: Inhibition of ZAK (unknown origin) incubated for 1 hr by qPCR analysis; procedure, shortened: as §2
# Sequence of Mitogen-activated protein kinase kinase kinase 20 (Q9NYL2 whole entry): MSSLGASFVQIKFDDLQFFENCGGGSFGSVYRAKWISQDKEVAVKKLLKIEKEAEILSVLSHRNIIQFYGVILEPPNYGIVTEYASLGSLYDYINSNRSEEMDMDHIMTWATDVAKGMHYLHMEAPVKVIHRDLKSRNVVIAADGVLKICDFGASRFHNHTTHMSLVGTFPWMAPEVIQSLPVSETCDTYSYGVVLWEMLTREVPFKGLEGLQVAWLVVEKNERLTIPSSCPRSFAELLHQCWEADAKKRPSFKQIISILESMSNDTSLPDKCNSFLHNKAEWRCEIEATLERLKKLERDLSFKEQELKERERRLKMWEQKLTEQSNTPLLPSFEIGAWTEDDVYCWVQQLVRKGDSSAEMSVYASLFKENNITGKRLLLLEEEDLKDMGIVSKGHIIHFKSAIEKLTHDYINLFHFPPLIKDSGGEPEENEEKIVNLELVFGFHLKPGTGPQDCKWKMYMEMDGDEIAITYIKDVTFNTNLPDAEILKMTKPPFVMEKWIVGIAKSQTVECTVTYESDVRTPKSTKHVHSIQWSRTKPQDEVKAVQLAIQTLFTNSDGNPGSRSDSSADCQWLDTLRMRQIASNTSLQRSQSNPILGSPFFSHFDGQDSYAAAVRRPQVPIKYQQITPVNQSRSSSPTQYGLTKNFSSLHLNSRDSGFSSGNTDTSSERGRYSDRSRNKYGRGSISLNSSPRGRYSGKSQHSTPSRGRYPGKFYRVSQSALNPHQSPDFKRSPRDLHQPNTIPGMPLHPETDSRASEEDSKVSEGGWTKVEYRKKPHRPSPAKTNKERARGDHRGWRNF
# [8] = target: Fibroblast growth factor receptor 1 (Homo sapiens, UniProt P11362); experiment: Inhibition of FGFR1 (unknown origin) incubated for 1 hr by qPCR analysis
# Sequence of Fibroblast growth factor receptor 1 (P11362 whole entry): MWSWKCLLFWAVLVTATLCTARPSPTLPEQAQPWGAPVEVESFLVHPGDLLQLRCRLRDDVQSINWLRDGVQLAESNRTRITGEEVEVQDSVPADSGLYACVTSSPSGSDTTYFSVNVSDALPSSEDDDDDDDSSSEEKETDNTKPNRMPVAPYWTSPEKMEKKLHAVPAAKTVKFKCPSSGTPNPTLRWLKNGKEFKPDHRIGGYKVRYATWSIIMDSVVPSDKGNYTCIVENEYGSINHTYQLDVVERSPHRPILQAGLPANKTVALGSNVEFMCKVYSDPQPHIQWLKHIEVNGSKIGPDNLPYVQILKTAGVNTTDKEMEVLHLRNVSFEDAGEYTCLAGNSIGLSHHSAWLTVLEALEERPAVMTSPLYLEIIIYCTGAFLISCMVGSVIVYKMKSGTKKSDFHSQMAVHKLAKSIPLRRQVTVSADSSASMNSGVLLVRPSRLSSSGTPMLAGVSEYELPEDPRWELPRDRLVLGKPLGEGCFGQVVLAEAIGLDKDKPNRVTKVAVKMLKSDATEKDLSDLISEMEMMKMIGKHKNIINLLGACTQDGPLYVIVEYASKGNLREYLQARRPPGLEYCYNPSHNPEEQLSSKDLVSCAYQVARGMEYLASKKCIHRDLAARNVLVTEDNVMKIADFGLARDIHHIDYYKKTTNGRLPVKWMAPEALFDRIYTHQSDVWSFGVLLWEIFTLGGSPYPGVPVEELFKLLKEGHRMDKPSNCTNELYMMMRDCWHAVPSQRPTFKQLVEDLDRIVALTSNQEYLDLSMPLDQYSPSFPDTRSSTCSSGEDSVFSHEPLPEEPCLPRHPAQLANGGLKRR
# [9] = target: Mitogen-activated protein kinase 11 (Homo sapiens, UniProt Q15759); experiment: Inhibition of MAPK11 (unknown origin) incubated for 1 hr by qPCR analysis; procedure, shortened: as §2
# Sequence of Mitogen-activated protein kinase 11 (Q15759 whole entry): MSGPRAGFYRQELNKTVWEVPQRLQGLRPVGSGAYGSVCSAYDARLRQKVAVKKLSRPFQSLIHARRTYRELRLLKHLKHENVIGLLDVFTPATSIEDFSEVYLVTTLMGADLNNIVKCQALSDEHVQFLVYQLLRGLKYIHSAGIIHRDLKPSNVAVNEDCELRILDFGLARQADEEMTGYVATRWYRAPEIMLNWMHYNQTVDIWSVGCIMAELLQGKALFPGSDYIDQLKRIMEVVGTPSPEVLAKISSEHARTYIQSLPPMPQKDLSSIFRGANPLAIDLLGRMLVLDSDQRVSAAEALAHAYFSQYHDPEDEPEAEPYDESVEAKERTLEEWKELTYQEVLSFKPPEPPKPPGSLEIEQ
# [10] = target: Serine/threonine-protein kinase/endoribonuclease IRE1 (Homo sapiens, UniProt O75460); experiment: Inhibition of ERN1 (unknown origin) incubated for 1 hr by qPCR analysis; procedure, shortened: as §2
# [11] = target: Mitogen-activated protein kinase 14 (Homo sapiens, UniProt Q16539); experiment: Inhibition of MAPK14 (unknown origin) incubated for 1 hr by qPCR analysis; procedure, shortened: as §2
# Sequence of Mitogen-activated protein kinase 14 (Q16539 whole entry): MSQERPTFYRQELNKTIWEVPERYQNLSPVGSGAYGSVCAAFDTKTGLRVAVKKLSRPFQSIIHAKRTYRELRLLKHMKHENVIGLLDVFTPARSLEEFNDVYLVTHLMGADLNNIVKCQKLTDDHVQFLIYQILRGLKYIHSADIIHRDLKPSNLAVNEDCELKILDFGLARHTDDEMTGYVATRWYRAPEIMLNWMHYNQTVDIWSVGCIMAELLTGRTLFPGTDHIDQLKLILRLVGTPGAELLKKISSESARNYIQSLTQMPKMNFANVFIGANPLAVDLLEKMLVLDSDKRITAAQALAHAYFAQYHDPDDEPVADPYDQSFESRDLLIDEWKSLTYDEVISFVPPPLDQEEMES
# [12] = target: Homeodomain-interacting protein kinase 1 (Homo sapiens, UniProt Q86Z02); experiment: Inhibition of HIPK1 (unknown origin) incubated for 1 hr by qPCR analysis; procedure, shortened: as §2
# [13] = Cytotoxicity against human BJ cells assessed as cell growth inhibition incubated for 48 hrs by MTT assay; type: toxicity, cell-based
# Procedure, shortened: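 BJ1 normal skin fibroblasts were seeded at 10 × 10³ cells/well with compound in triplicate wells and grown in DMEM-F12 at 37 °C, 5% CO₂, across an eight-point dilution series. Growth inhibition was calculated as (1 − T/C) × 100, and IC50 was taken from the dose–response curve.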
# [14] = Cytotoxicity against human L132 cells assessed as cell growth inhibition incubated for 48 hrs by MTT assay; type: toxicity, cell-based
# [15] = system: Panel renal (Carcinoma cell lines); experiment: Antiproliferative activity against human Panel renal (Carcinoma cell lines) assessed as cell growth inhibition measured after 48 hrs by SRB assay
# [16] = system: Panel breast (Carcinoma cell lines); experiment: Antiproliferative activity against human Panel breast (Carcinoma cell lines) assessed as cell growth inhibition measured after 48 hrs by SRB assay
# [17] = system: Panel ovarian (Carcinoma cell lines); experiment: Antiproliferative activity against human Panel ovarian (Carcinoma cell lines) assessed as cell growth inhibition measured after 48 hrs by SRB assay
# M14 [18] = experiment: Antiproliferative activity against human M14 cells assessed as cell growth inhibition measured after 48 hrs by SRB assay; conditions: M14, 48 h
# SK-MEL-28 [19] = experiment: Antiproliferative activity against human SK-MEL-28 cells assessed as total growth inhibition measured after 48 hrs by SRB assay; conditions: SK-MEL-28, 48 h
# Malme-3M [20] = experiment: Antiproliferative activity against human Malme-3M cells assessed as cell growth inhibition measured after 48 hrs by SRB assay
# UACC-62 [21] = experiment: Antiproliferative activity against human UACC-62 cells assessed as total growth inhibition measured after 48 hrs by SRB assay; conditions: UACC-62, 48 h
# SK-MEL-2 [22] = experiment: Antiproliferative activity against human SK-MEL-2 cells assessed as cell growth inhibition measured after 48 hrs by SRB assay; conditions: SK-MEL-2, 48 h
# SK-MEL-28 [23] = experiment: Antiproliferative activity against human SK-MEL-28 cells assessed as cell growth inhibition measured after 48 hrs by SRB assay; conditions: SK-MEL-28, 48 h
# [24] = system: Panel melanoma (Carcinoma cell lines); experiment: Antiproliferative activity against human Panel melanoma (Carcinoma cell lines) assessed as cell growth inhibition measured after 48 hrs by SRB assay
# SK-MEL-5 [25] = experiment: Antiproliferative activity against human SK-MEL-5 cells assessed as cell growth inhibition measured after 48 hrs by SRB assay; conditions: SK-MEL-5, 48 h
# NSCLC = experiment: Antiproliferative activity against human NSCLC cell line assessed as cell growth inhibition measured after 48 hrs by SRB assay
# MDA-MB-435 [26] = experiment: Antiproliferative activity against human MDA-MB-435 cells assessed as total growth inhibition measured after 48 hrs by SRB assay; conditions: MDA-MB-435, 48 h
# M14 [27] = experiment: Antiproliferative activity against human M14 cells assessed as total growth inhibition measured after 48 hrs by SRB assay; conditions: M14, 48 h
# LOX IMVI [28] = experiment: Antiproliferative activity against human LOX IMVI cells assessed as total growth inhibition measured after 48 hrs by SRB assay
# UACC-62 [29] = experiment: Antiproliferative activity against human UACC-62 cells assessed as cell growth inhibition measured after 48 hrs by SRB assay; conditions: UACC-62, 48 h
# [30] = system: Panel CNS (Carcinoma cell lines); experiment: Antiproliferative activity against human Panel CNS (Carcinoma cell lines) assessed as cell growth inhibition measured after 48 hrs by SRB assay
# SK-MEL-5 [31] = experiment: Antiproliferative activity against human SK-MEL-5 cells assessed as total growth inhibition measured after 48 hrs by SRB assay; conditions: SK-MEL-5, 48 h
# [32] = system: Panel leukemia (Carcinoma cell lines); experiment: Antiproliferative activity against human Panel leukemia (Carcinoma cell lines) assessed as cell growth inhibition measured after 48 hrs by SRB assay
# UACC-257 [33] = experiment: Antiproliferative activity against human UACC-257 cells assessed as total growth inhibition measured after 48 hrs by SRB assay; conditions: UACC-257, 48 h
# UACC-257 [34] = experiment: Antiproliferative activity against human UACC-257 cells assessed as cell growth inhibition measured after 48 hrs by SRB assay; conditions: UACC-257, 48 h
# [35] = system: Panel prostate (Carcinoma cell lines); experiment: Antiproliferative activity against human Panel prostate (Carcinoma cell lines) assessed as cell growth inhibition measured after 48 hrs by SRB assay
# Malme-3M [36] = experiment: Antiproliferative activity against human Malme-3M cells assessed as total growth inhibition measured after 48 hrs by SRB assay
# LOX IMVI [37] = experiment: Antiproliferative activity against human LOX IMVI cells assessed as cell growth inhibition measured after 48 hrs by SRB assay
# MDA-MB-435 [38] = experiment: Antiproliferative activity against human MDA-MB-435 cells assessed as cell growth inhibition measured after 48 hrs by SRB assay; conditions: MDA-MB-435, 48 h
# [39] = system: Panel colon (Carcinoma cell lines); experiment: Antiproliferative activity against human Panel colon (Carcinoma cell lines) assessed as cell growth inhibition measured after 48 hrs by SRB assay
# SK-MEL-2 [40] = experiment: Antiproliferative activity against human SK-MEL-2 cells assessed as total growth inhibition measured after 48 hrs by SRB assay; conditions: SK-MEL-2, 48 h
# in vitro = conditions: human, BJ cells and Malme-3M cells
# Sequence of Serine/threonine-protein kinase B-raf (Homo sapiens, UniProt P15056) (P15056 whole entry): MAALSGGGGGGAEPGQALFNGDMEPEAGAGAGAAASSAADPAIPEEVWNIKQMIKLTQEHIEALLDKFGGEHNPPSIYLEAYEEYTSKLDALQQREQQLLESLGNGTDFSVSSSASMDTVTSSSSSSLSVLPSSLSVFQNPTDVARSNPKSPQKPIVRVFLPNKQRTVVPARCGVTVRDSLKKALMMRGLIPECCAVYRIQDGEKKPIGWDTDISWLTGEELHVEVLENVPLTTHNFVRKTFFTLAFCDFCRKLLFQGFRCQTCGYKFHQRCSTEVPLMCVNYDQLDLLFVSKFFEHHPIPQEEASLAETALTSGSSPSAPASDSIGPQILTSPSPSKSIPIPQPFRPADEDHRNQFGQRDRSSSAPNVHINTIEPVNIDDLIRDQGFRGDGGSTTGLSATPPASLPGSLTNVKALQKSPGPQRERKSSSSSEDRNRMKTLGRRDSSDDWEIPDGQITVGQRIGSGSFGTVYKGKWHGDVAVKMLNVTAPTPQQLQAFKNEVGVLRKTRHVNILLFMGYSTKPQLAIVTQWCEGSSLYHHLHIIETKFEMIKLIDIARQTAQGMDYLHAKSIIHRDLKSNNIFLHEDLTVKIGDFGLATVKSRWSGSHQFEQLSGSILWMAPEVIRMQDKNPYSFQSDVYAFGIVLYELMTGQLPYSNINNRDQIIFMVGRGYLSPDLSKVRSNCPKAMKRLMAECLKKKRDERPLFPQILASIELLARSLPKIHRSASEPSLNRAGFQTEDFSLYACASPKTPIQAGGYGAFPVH
compound,measurement,setting,value
COc1cccc(-c2nc3sccn3c2-c2ccnc(NCCCNS(=O)(=O)c3ccc(F)cc3)n2)c1,IC50,[1],430 nM
same,inhibition at 10 µM,[2],101%
same,IC50,[3],90.3 nM
same,IC50,[4],95.2 nM
COc1cccc(-c2nc3sccn3c2-c2ccnc(NCCNS(=O)(=O)c3ccc(C(F)(F)F)cc3)n2)c1,IC50,[5],420 nM
same,IC50,[6],2170 nM
same,IC50,[7],8110 nM
same,IC50,[8],15600 nM
same,IC50,[9],120 nM
same,IC50,[10],> 20000 nM
same,IC50,[4],142 nM
same,IC50,[11],98 nM
same,IC50,[12],4580 nM
COc1ccc(-c2nc3sccn3c2-c2ccnc(NCCNS(=O)(=O)c3ccc(C)cc3)n2)cc1,IC50 at 48 h,[13],126000 nM
same,IC50,[1],19300 nM
same,IC50 at 48 h,[14],466000 nM
same,IC50,[3],26600 nM
same,IC50,[4],21300 nM
COc1cccc(-c2nc3sccn3c2-c2ccnc(NCCCNS(=O)(=O)c3cccc(F)c3)n2)c1,IC50,[5],360 nM
same,IC50,[6],2980 nM
same,IC50,[1],526 nM
same,IC50,[7],11300 nM
same,IC50,[8],11800 nM
same,IC50,[9],95 nM
same,IC50,[10],15600 nM
same,IC50,[3],102 nM
same,IC50,[4],111 nM
same,IC50,[11],88 nM
same,IC50,[12],3840 nM
O=S(=O)(NCCCNc1nccc(-c2c(-c3ccccc3)nc3sccn23)n1)c1ccc(F)cc1,IC50,[1],276 nM
same,inhibition at 10 µM,[2],59.7%
same,IC50,[3],57.7 nM
same,IC50,[4],87.8 nM
CN1CCCN(CCNc2nccc(-c3c(-c4cccc(O)c4)nc4sccn34)n2)S1(=O)=O,IC50,[15],5980 nM
same,IC50,[16],11900 nM
same,IC50 at 48 h,[13],75600 nM
same,IC50,[17],12000 nM
same,IC50,M14 [18],174 nM
same,TGI,SK-MEL-28 [19],52000 nM
same,IC50,Malme-3M [20],36 nM
same,IC50,[1],6.33 nM
same,TGI,UACC-62 [21],3140 nM
same,IC50,SK-MEL-2 [22],2260 nM
same,IC50,SK-MEL-28 [23],240 nM
same,IC50,[24],1790 nM
same,IC50,SK-MEL-5 [25],348 nM
same,IC50,NSCLC,13600 nM
same,TGI,MDA-MB-435 [26],51600 nM
same,TGI,M14 [27],12900 nM
same,TGI,LOX IMVI [28],28200 nM
same,IC50,UACC-62 [29],58 nM
same,IC50,[30],16400 nM
same,TGI,SK-MEL-5 [31],10300 nM
same,inhibition at 10 µM,[2],84.8%
same,IC50,[32],11900 nM
same,IC50 at 48 h,[14],93600 nM
same,IC50,[3],3.77 nM
same,TGI,UACC-257 [33],> 100000 nM
same,IC50,[4],1.96 nM
same,IC50,UACC-257 [34],8210 nM
same,IC50,[35],11600 nM
same,TGI,Malme-3M [36],408 nM
same,IC50,LOX IMVI [37],4360 nM
same,IC50,MDA-MB-435 [38],490 nM
same,IC50,[39],8080 nM
same,TGI,SK-MEL-2 [40],7360 nM
same,selectivity ratio,in vitro,2100
CC1(C)CN(CCNc2nccc(-c3c(-c4cccc(O)c4)nc4sccn34)n2)S(=O)(=O)N1,IC50,[1],10.3 nM
same,inhibition at 10 µM,[2],79.7%
same,IC50,[3],6.35 nM
same,IC50,[4],4.26 nM
COc1cccc(-c2nc3sccn3c2-c2ccnc(NCCN3CCCN(C(=O)OC(C)(C)C)S3(=O)=O)n2)c1,IC50,[1],23.3 nM
same,IC50,[3],12.6 nM
same,IC50,[4],11.2 nM
